Test results published in ChEMBL document CHEMBL1148398, “Design, synthesis, and biological evaluation of thio-containing compounds with serum HDL-cholesterol-elevating properties” (2004).

Columns and labels:
[1] = system: Cricetinae gen. sp.; assay: Percent change in triglycerides following oral administration of compound in hypercholesterolemic hamsters at 100 mg/kg/day for 14 days; format: functional
How it was run: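 Male Syrian Golden hamsters pre-fed chow plus 0.25% cholesterol for 2 weeks and kept on it. Dosed 100 mg/kg/day by oral gavage in 2% Tween 80/saline for 14 days. Serum total cholesterol and glycerol-blanked triglycerides read enzymatically; lipoproteins separated by FPLC with cholesterol measured in each fraction. % change versus vehicle controls; six per group, p < 0.05.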

[2] = system: Cricetinae gen. sp.; assay: Effect of compound on high-density lipoprotein cholesterol levels in 1st group of cholesterol-fed male hamsters at 3 mg/kg/day after 14 days of treatment; format: functional, organism-based
[3] = system: Cricetinae gen. sp.; assay: Effect of compound on high-density lipoprotein cholesterol levels in 2nd group of cholesterol-fed male hamsters at 10 mg/kg/day after 14 days of treatment; format: functional, organism-based
[4] = system: Cricetinae gen. sp.; assay: Effect of compound on high-density lipoprotein cholesterol levels in 3rd group of cholesterol-fed male hamsters at 30 mg/kg/day after 14 days of treatment; format: functional, organism-based
[5] = system: Rattus norvegicus; assay: Effect of compound on gain in body weight in 2nd group of normal chow-fed male rats after a dose of 2 mg/kg/day; format: functional
How it was run: (§1)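 Male Sprague–Dawley CD rats (60–80 g) on standard chow under a reversed 12 h light/dark cycle. Compound was suspended in 1.3% Tween 80/0.25% CMC and given as a single daily oral gavage dose for 4 days. Rats were fasted overnight and killed 24 h after the last dose. Serum ALT, AST, ALKP and LDH were read on a clinical analyzer. Weight gain was start versus end weight. Mean ± SEM, n = 6.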

[6] = system: Rattus norvegicus; assay: Effect of compound on gain in body weight in 3rd group of normal chow-fed male rats after a dose of 5 mg/kg/day; format: functional; how it was run: as §1
[7] = system: Rattus norvegicus; assay: Effect of compound on gain in body weight in 5th group of normal chow-fed male rats after a dose of 20 mg/kg/day; format: functional; how it was run: as §1
[8] = system: Rattus norvegicus; assay: Percent change in low-density lipoprotein cholesterol following oral administration of compound in normal chow-fed rats at 100 mg/kg/day for 4 days; format: functional
How it was run: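 Chow-fed male Sprague–Dawley CD rats, 60–80 g, gavaged 100 mg/kg/day for 4 days in 1.3% Tween 80/0.25% CMC. Fasted overnight, bled 24 h after the last dose. Total cholesterol and glycerol-blanked triglycerides read enzymatically; lipoproteins by FPLC with cholesterol per fraction. % change versus control; six per group, p < 0.05.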

[9] = system: Rattus norvegicus; assay: Effect of compound on aspartate aminotransferase (AST) levels in 3rd group of normal chow-fed male rats after a dose of 5 mg/kg/day; format: functional, organism-based; how it was run: as §1
[10] = system: Rattus norvegicus; assay: Effect of compound on lactic dehydrogenase (LDH) levels in 2nd group of normal chow-fed male rats after a dose of 2 mg/kg/day; format: functional, organism-based; how it was run: as §1
[11] = system: Rattus norvegicus; assay: Effect of compound on liver weight in 4th group of normal chow-fed male rats after a dose of 10 mg/kg/day; format: functional
How it was run: (§2)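 Male Sprague–Dawley CD rats, 60–80 g, on chow with a reverse 12 h light/dark cycle. Given one oral gavage dose daily for 4 days, suspended in 1.3% Tween 80/0.25% CMC. Fasted overnight and sacrificed 24 h after the last dose for blood and liver. Serum liver enzymes read on a clinical analyzer. Six per group, mean ± SEM.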

[12] = system: Rattus norvegicus; assay: Effect of compound on liver weight in 1st group of normal chow-fed male rats after a dose of 1 mg/kg/day; format: functional; how it was run: as §2
[13] = system: Rattus norvegicus; assay: Effect of compound on low-density lipoprotein cholesterol levels in 2nd group of normal chow-fed male rats after a dose of 2 mg/kg/day; format: functional, organism-based
How it was run: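 Male Sprague–Dawley CD rats, 60–80 g, on standard chow with reverse 12 h light/dark cycle. One oral gavage dose daily for 4 days, suspended in 1.3% Tween 80 and 0.25% CMC. Fasted overnight; sacrificed 24 h after the last dose. Serum TC on clinical analyzer, lipoproteins by FPLC with cholesterol per fraction, T4 on analyzer. Mean ± SEM, six rats per group.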

[14] = system: Rattus norvegicus; assay: Effect of compound on serum high-density lipoprotein cholesterol concentration in chow-fed male rats at a dose of 0 mg/kg/day; format: functional, organism-based
How it was run: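 Separate dose-response study in male Sprague–Dawley CD rats, 60–80 g, on chow. Oral gavage once daily for 4 days in 1.3% Tween 80 / 0.25% CMC; fasted overnight, bled 24 h after last dose. Apo-A1 by ELISA with rabbit anti-rat primary, alkaline phosphatase-conjugated anti-rabbit IgG and p-nitrophenyl phosphate substrate. HDL-C by FPLC fractionation. Mean ± SEM, six per group.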

[15] = system: Rattus norvegicus; assay: Effect of compound on total plasma cholesterol levels in 7th group of normal chow-fed male rats after a dose of 100 mg/kg/day; format: functional, organism-based
How it was run: (§3)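 Male Sprague–Dawley CD rats (60–80 g) on Purina 5001 chow with a reverse 12 h light/dark cycle. Dosed once daily by oral gavage for 4 days, suspended in 1.3% Tween 80 / 0.25% CMC. Fasted overnight and bled 24 h after the last dose. Serum TC and glycerol-blanked TG measured enzymatically; VLDL-C by FPLC fractionation with cholesterol assay. n=6, mean ± SEM.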

[16] = system: Rattus norvegicus; assay: Effect of compound on triglyceride levels in 4th group of normal chow-fed male rats after a dose of 10 mg/kg/day; format: functional, organism-based; how it was run: as §3
[17] = Effect on serum lipids in 3rd group of cholesterol-fed male hamsters at 30 mg/kg/day after 14 days of treatment was evaluated as ratio of total cholesterol levels to high-density lipoprotein cholesterol levels; format: functional
How it was run: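 Male Syrian Golden hamsters on chow plus 0.25% cholesterol, 2 weeks before and during dosing. Oral gavage for 14 days in 2% Tween 80/saline. Fasted 4 h before sacrifice. Serum total cholesterol measured enzymatically; HDL-C from cholesterol in FPLC lipoprotein fractions; TC/HDL-C ratio calculated. Six per group, mean ± SEM.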

[18] = system: Rattus norvegicus; assay: Effect of compound on liver weight in 7th group of normal chow-fed male rats after a dose of 100 mg/kg/day; format: functional; how it was run: as §2
[19] = system: Rattus norvegicus; assay: Effect of compound on liver weight in 3rd group of normal chow-fed male rats after a dose of 5 mg/kg/day; format: functional; how it was run: as §2
[20] = system: Cricetinae gen. sp.; assay: Effect of compound on triglycerides level in 2nd group of cholesterol-fed male hamsters at 10 mg/kg/day after 14 days of treatment; conditions: Mesocricetus auratus
[21] = system: Cricetinae gen. sp.; assay: Effect of compound on triglycerides level in 3rd group of cholesterol-fed male hamsters at 30 mg/kg/day after 14 days of treatment; conditions: Mesocricetus auratus
[22] = system: Mesocricetus auratus; assay: Effect of compound on gain in body weight in 4th group of cholesterol-fed male hamsters at 100 mg/kg/day after 14 days of treatment
[23] = system: Cricetinae gen. sp.; assay: Effect of compound on total plasma cholesterol levels in 2nd group of cholesterol-fed male hamsters at 10 mg/kg/day after 14 days of treatment; conditions: Mesocricetus auratus
[24] = system: Cricetinae gen. sp.; assay: Effect of compound on lactic dehydrogenase (LDH) levels in 4th group of cholesterol-fed male hamsters at 100 mg/kg/day after 14 days of treatment; conditions: Mesocricetus auratus
[25] = system: Cricetinae gen. sp.; assay: Effect of compound on very low-density lipoprotein cholesterol levels in 3rd group of cholesterol-fed male hamsters at 30 mg/kg/day after 14 days of treatment; conditions: Mesocricetus auratus

SMILES: CCN1CC(=O)N(c2cc(Cl)ccc2C)C1=S
- Change [1]: -34%
- Serum level [2]: 136 mg/dL
- Serum level [3]: 133 mg/dL
- Serum level [4]: 156 mg/dL
- Body weight [5]: 28.5 g
- Body weight [6]: 30.7 g
- Body weight [7]: 30.3 g
- Change [8]: 9.6%
- Level [9]: 216 U l-1
- Level [10]: 692 U l-1
- Liver weight [11]: 8.3 g
- Liver weight [12]: 8.4 g
- Serum level [13]: 5.7 mg/dL
- Serum level [14]: 51.9 mg/dL
- Serum level [15]: 118 mg/dL
- Serum level [16]: 21 mg/dL
- Ratio [17]: 2.39
- Liver weight [18]: 7.8 g
- Liver weight [19]: 7.2 g
- Serum level [20]: 455 mg/dL
- Serum level [21]: 433 mg/dL
- Body weight [22]: 9 g
- Serum level [23]: 370 mg/dL
- Level [24]: 1390 U l-1
- Serum level [25]: 91 mg/dL
